# Results from different studies.
# Each line is one published result; the experiments were not run side by side.
# Target: SNF-related serine/threonine-protein kinase (SNRK, Homo sapiens, UniProt Q9NRH2)
# Sequence (Q9NRH2 1-765, as in one of the studies): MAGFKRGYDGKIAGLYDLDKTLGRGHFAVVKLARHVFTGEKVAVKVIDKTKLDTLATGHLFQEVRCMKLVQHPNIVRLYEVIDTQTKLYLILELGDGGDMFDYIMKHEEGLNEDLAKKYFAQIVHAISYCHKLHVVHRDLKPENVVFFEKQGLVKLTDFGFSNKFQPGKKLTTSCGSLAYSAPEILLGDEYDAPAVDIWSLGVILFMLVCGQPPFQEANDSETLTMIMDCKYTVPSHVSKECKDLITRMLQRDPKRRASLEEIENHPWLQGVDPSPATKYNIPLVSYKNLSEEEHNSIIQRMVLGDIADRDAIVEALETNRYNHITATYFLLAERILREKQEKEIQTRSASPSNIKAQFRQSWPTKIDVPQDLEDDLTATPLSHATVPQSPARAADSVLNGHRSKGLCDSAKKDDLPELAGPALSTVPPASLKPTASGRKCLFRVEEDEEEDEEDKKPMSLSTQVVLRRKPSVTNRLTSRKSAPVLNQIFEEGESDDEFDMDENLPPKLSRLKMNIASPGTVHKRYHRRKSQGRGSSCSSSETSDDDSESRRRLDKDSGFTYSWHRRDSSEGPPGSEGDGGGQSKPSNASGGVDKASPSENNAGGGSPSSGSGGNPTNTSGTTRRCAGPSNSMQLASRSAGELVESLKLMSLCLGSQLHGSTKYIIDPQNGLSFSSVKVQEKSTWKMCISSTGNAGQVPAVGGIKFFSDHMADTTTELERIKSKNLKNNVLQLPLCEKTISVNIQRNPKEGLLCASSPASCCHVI
SMILES,effect on,action,technique,tested at,quantity,value
CNC(=O)Nc1ccc2c(c1)CC[C@@]21OC(=O)N(CC(=O)N(Cc2ccc(F)cc2)[C@@H](C)C(F)(F)F)C1=O,cell-free assay,,competition with immobilised ligand,1 µM,remaining binding,96%
Nc1ncnc2occ(-c3ccc(NC(=O)Nc4cc(C(F)(F)F)ccc4F)cc3)c12,cell-free assay,inhibitor,,20 µM,remaining signal,64%
C[C@@H]1CN(c2cc(-c3nn(C)c4ccc(OC5(C)CC5)cc34)ncn2)C[C@H](C)O1,cell-free assay,,competition with immobilised ligand,1 µM,remaining binding,92%
Cc1cnc(NC2CCOCC2)nc1-n1cnc(C(=O)NC(CN)c2cc(F)cc(Cl)c2)c1 (stereo not drawn),enzyme activity,inhibitor,radiometric,1 µM,remaining activity,100%
CN1CC(Oc2cnc(C#N)cc2-c2ccn3nc(NC(=O)C4CC4)cc3c2)C1,enzyme activity,inhibitor,,1 µM,inhibition,-12%
Cc1sc(C(=O)NC2COC2)cc1-n1cc(NC(=O)Nc2c(F)cccc2Cl)cn1,enzyme activity,inhibitor,,10 µM,remaining activity,102%
Cc1cc(NC(=O)c2cccc3cc(-c4cccc5[nH]nc(N)c45)ccc23)ccc1F,enzyme activity,inhibitor,,0.1 µM,activity vs control,109%
COc1cccc2c(NCc3ccccc3)nc(-n3c(N)nc4ccccc43)nc12,target engagement in cells,inhibitor,chemoproteomics,20 mM,inhibition,1.2%
Cc1ccc(NC(=O)c2ccc(C)c(C(F)(F)F)c2)cc1C#Cc1nn(C2CCC(O)CC2)c2ncnc(N)c12 (stereo not drawn),cell-free assay,,,10 µM,remaining signal,92%
O=C(Nc1cnn(-c2csc(C(=O)NC3COC3)c2)c1)Nc1ccccc1Cl,enzyme activity,inhibitor,,5 µM,remaining activity,96.8%
c1ccc(CNc2nc(N3CCOc4ccccc43)nc3c2CCCC3)cc1,target engagement in cells,inhibitor,chemoproteomics,20 mM,inhibition,0.3%
COc1cc(Cl)c(C(=O)N[C@@H](CN[C@H]2CC[C@@H](N)CC2)Cc2ccc(C#N)cc2)cc1-c1ccc(CN[C@H](C)c2ccc(C)cc2)o1,enzyme activity,inhibitor,,1 µM,remaining activity,104%
